Experimental data as given in ChEMBL document CHEMBL3244289, “Synthesis and antibacterial activity of 2'-substituted chelocardin analogues” (1979).
Activity calls are given as the source filed them. No cut-off for these calls is given here.

Key:
[1] = tested on: Pasteurella multocida; assay: Antibacterial activity against Pasteurella multocida 10544 by two-fold agar dilution method; assay type: functional
Procedure, shortened: (§1)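 MIC determined by twofold serial dilution in brain-heart infusion agar. Values are reported in µg/mL.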

[2] = tested on: Enterococcus; assay: Antibacterial activity against Enterococcus 89 by two-fold agar dilution method; assay type: functional; procedure, shortened: as §1
[3] = tested on: Proteus mirabilis; assay: Antibacterial activity against Proteus mirabilis by two-fold agar dilution method; assay type: functional; procedure, shortened: as §1
[4] = tested on: Escherichia coli; assay: Antibacterial activity against Escherichia coli Juhl by two-fold agar dilution method; assay type: functional; procedure, shortened: as §1
[5] = tested on: Salmonella typhi; assay: Antibacterial activity against Salmonella typhi by two-fold agar dilution method; assay type: functional, Salmonella enterica subsp. enterica serovar Typhi; details: Salmonella enterica
Procedure, shortened: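 MIC in µg/mL by twofold serial agar dilution on brain-heart infusion agar.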

[6] = tested on: Staphylococcus aureus; assay: Antibacterial activity against Staphylococcus aureus Smith by two-fold agar dilution method; assay type: functional; procedure, shortened: as §1
[7] = tested on: Klebsiella pneumoniae; assay: Antibacterial activity against Klebsiella pneumoniae 8045 by two-fold agar dilution method; assay type: functional; procedure, shortened: as §1
[8] = tested on: Streptococcus pyogenes; assay: Antibacterial activity against Streptococcus pyogenes C-203 by two-fold agar dilution method; assay type: functional; procedure, shortened: as §1
[9] = tested on: Proteus vulgaris; assay: Antibacterial activity against Proteus vulgaris by two-fold agar dilution method; assay type: functional; procedure, shortened: as §1
[10] = tested on: Staphylococcus aureus; assay: Antibacterial activity against Staphylococcus aureus 45 by two-fold agar dilution method; assay type: functional; procedure, shortened: as §1
[11] = tested on: Pseudomonas aeruginosa; assay: Antibacterial activity against Pseudomonas aeruginosa by two-fold agar dilution method; assay type: functional, organism-based; procedure, shortened: as §1

SMILES	MIC [1] [µg/mL]	MIC [2] [µg/mL]	MIC [3] [µg/mL]	MIC [4] [µg/mL]	MIC [5] [µg/mL]	MIC [6] [µg/mL]	MIC [7] [µg/mL]	MIC [8] [µg/mL]	MIC [9] [µg/mL]	MIC [10] [µg/mL]	Activity [11]
CCCC(=O)N/N=C(\C)C1=C(O)[C@H](N)[C@@H]2Cc3c(c(O)c4c(O)c(C)ccc4c3C)C(=O)[C@]2(O)C1=O.Cl	1.56	50	12.5	50	12.5	50	12.5	25	12.5	50	inactive
C/C(=N\NC(=O)c1ccccc1O)C1=C(O)[C@H](N)[C@@H]2Cc3c(c(O)c4c(O)c(C)ccc4c3C)C(=O)[C@]2(O)C1=O.Cl	25	> 100	> 100	> 100	> 100	> 100	> 100	> 100	> 100	> 100	inactive
COc1ccc(/N=C(\C)C2=C(O)[C@H](N)[C@@H]3Cc4c(c(O)c5c(O)c(C)ccc5c4C)C(=O)[C@]3(O)C2=O)cc1.Cl	0.78	6.2	6.2	25	3.1	12.5	3.1	3.1	3.1	12.5	inactive
CNC(=O)N/N=C(\C)C1=C(O)[C@H](N)[C@@H]2Cc3c(c(O)c4c(O)c(C)ccc4c3C)C(=O)[C@]2(O)C1=O.Cl	3.1	50	50	50	25	25	12.5	25	25	50	inactive
C/C(=N\c1ccc(Cl)cc1)C1=C(O)[C@H](N)[C@@H]2Cc3c(c(O)c4c(O)c(C)ccc4c3C)C(=O)[C@]2(O)C1=O.Cl	0.39	25	3.1	25	3.1	6.2	3.1	6.2	1.56	6.2	inactive
C/C(=N\NC(=O)c1ccc(N)cc1)C1=C(O)[C@H](N)[C@@H]2Cc3c(c(O)c4c(O)c(C)ccc4c3C)C(=O)[C@]2(O)C1=O.Cl (stereo in doubt)	1.56	50	12.5	50	12.5	50	12.5	25	12.5	50	inactive
C/C(=N\c1ccccc1)C1=C(O)[C@H](N)[C@@H]2Cc3c(c(O)c4c(O)c(C)ccc4c3C)C(=O)[C@]2(O)C1=O.Cl	1.56	25	6.2	25	6.2	12.5	12.5	12.5	6.2	12.5	inactive
C/C(=N\NC(=O)CC#N)C1=C(O)[C@H](N)[C@@H]2Cc3c(c(O)c4c(O)c(C)ccc4c3C)C(=O)[C@]2(O)C1=O.Cl	1.56	50	12.5	50	12.5	50	12.5	50	12.5	50	inactive
C/C(=N\NC(=O)c1ccncc1)C1=C(O)[C@H](N)[C@@H]2Cc3c(c(O)c4c(O)c(C)ccc4c3C)C(=O)[C@]2(O)C1=O.Cl (stereo in doubt)	6.2	50	12.5	50	12.5	50	12.5	12.5	12.5	50	inactive
C/C(=N\N1CCOCC1)C1=C(O)[C@H](N)[C@@H]2Cc3c(c(O)c4c(O)c(C)ccc4c3C)C(=O)[C@]2(O)C1=O.Cl	0.78	12.5	12.5	25	3.1	12.5	6.2	12.5	6.2	12.5	inactive
C/C(=N\Nc1ccccc1)C1=C(O)[C@H](N)[C@@H]2Cc3c(c(O)c4c(O)c(C)ccc4c3C)C(=O)[C@]2(O)C1=O.Cl	0.78	12.5	50	50	25	6.2	12.5	6.2	50	6.2	inactive
C/C(=N\c1ccc(F)cc1)C1=C(O)[C@H](N)[C@@H]2Cc3c(c(O)c4c(O)c(C)ccc4c3C)C(=O)[C@]2(O)C1=O.Cl	0.39	12.5	3.1	6.2	1.5	6.2	1.56	3.1	1.56	12.5	inactive
C=CCNC(=O)N/N=C(\C)C1=C(O)[C@H](N)[C@@H]2Cc3c(c(O)c4c(O)c(C)ccc4c3C)C(=O)[C@]2(O)C1=O.Cl	0.78	50	6.2	25	12.5	25	6.2	12.5	12.5	25	inactive
C/C(=N\N(C)C)C1=C(O)[C@H](N)[C@@H]2Cc3c(c(O)c4c(O)c(C)ccc4c3C)C(=O)[C@]2(O)C1=O.Cl	0.78	6.2	6.2	12.5	3.1	12.5	6.2	6.2	6.2	12.5	inactive
C/C(=N\NCCN(C)C)C1=C(O)[C@H](N)[C@@H]2Cc3c(c(O)c4c(O)c(C)ccc4c3C)C(=O)[C@]2(O)C1=O.Cl	3.1	100	25	50	25	50	25	50	25	50	inactive
COc1ccc(C(=O)N/N=C(\C)C2=C(O)[C@H](N)[C@@H]3Cc4c(c(O)c5c(O)c(C)ccc5c4C)C(=O)[C@]3(O)C2=O)cc1.Cl (stereo in doubt)	3.1	> 100	25	100	25	100	50	50	25	100	inactive
C/C(=N\NC(=O)c1ccc(O)cc1)C1=C(O)[C@H](N)[C@@H]2Cc3c(c(O)c4c(O)c(C)ccc4c3C)C(=O)[C@]2(O)C1=O.Cl (stereo in doubt)	3.1	100	12.5	50	25	50	25	50	12.5	50	inactive
